Test results from ChEMBL document CHEMBL4229533, “Design and synthesis of novel 6-hydroxy-4-methoxy-3-methylbenzofuran-7-carboxamide derivatives as potent Mnks inhibitors by fragment-based drug design” (Bioorg Med Chem, 2018).

Columns and labels:
[1] = target: T1, MAP kinase-interacting serine/threonine-protein kinase 2 (Homo sapiens, UniProt Q9HBH9); assay: Inhibition of MNK2 (unknown origin) at 10 uM using S3 as substrate measured after 60 mins by HTRF assay relative to control
Summary of the method: (§1)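 HTRF Ser/Thr KinEASE format. Mnk1 or Mnk2 enzyme (0.99 ng) incubated with compound for 60 min at room temperature with 1 μM substrate S3, 392 μM ATP, 10 mM MgCl₂ and 1 mM DTT in KinEASE enzymatic buffer. Stopped with SA-XL665 and STK antibody detection reagents; 615/665 nm signal ratio read. Single-concentration values are duplicate means; IC50 taken from inhibition curves.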
Target sequence in this assay (Q9HBH9 whole entry, looked up): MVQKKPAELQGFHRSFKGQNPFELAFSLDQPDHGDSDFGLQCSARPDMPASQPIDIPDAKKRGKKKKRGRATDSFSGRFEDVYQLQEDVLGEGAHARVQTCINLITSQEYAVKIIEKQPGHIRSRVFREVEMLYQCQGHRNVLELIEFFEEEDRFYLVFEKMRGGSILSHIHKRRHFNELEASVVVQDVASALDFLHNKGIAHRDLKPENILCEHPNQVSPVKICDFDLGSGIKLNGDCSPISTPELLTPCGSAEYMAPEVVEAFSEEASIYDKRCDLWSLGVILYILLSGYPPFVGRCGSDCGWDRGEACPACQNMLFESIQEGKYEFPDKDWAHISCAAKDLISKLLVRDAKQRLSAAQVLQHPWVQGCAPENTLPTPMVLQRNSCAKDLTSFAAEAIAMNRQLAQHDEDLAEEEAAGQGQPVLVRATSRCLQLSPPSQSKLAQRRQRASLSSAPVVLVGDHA

[2] = target: T1, MAP kinase-interacting serine/threonine-protein kinase 2; assay: Inhibition of MNK2 (unknown origin) at 1 uM using S3 as substrate measured after 60 mins by HTRF assay relative to control; summary of the method: as §1
Target sequence in this assay (Q9HBH9 whole entry, looked up): as above

THP-1 = assay: Antiproliferative activity against human THP1 cells after 96 hrs by MTT assay; assay type: functional, cell-based; details: THP-1, 96 h
Summary of the method: (§2)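 Cells seeded at 2,000 per well and grown 24 h at 37 °C in 5% CO₂. Compound added over a concentration range in triplicate wells, then incubated 96 h. MTT (2 mg/mL) added for 4 h, formazan taken up in DMSO, absorbance read at 570 nm. Inhibition calculated against untreated control. IC50 is the concentration giving half inhibition; mean of three independent experiments.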

[3] = target: MAP kinase-interacting serine/threonine-protein kinase 1 (Homo sapiens) (UniProt Q9BUB5); assay: Inhibition of MNK1 (unknown origin) at 0.1 uM using S3 as substrate measured after 60 mins by HTRF assay relative to control; summary of the method: as §1
[4] = target: MAP kinase-interacting serine/threonine-protein kinase 1 (Homo sapiens) (UniProt Q9BUB5); assay: Inhibition of MNK1 (unknown origin) at 10 uM using S3 as substrate measured after 60 mins by HTRF assay relative to control; summary of the method: as §1
[5] = target: MAP kinase-interacting serine/threonine-protein kinase 1 (Homo sapiens) (UniProt Q9BUB5); assay: Inhibition of MNK1 (unknown origin) at 1 uM using S3 as substrate measured after 60 mins by HTRF assay relative to control; summary of the method: as §1
[6] = target: T1, MAP kinase-interacting serine/threonine-protein kinase 2; assay: Inhibition of MNK2 (unknown origin) using S3 as substrate measured after 60 mins by HTRF assay
Target sequence in this assay (Q9HBH9 whole entry): as the sequence (Q9HBH9 whole entry, looked up) above

HCT-116 [7] = assay: Antiproliferative activity against human HCT116 cells after 96 hrs by MTT assay; assay type: functional, cell-based; details: HCT-116, 96 h; summary of the method: as §2
MOLM-13 = assay: Antiproliferative activity against human MOLM13 cells after 96 hrs by MTT assay; assay type: functional, cell-based; details: MOLM-13, 96 h; summary of the method: as §2
HCT-116 [8] = assay: Effect on eIF4E levels in human HCT116 cells at 1 to 4 times IC50 after 24 hrs by Western blot analysis; assay type: ADME, cell-based; details: hct-116, 24 h
Summary of the method: (§3)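 HCT-116 cells exposed to compound at several concentrations in 0.5% DMSO, or DMSO alone, for 24 h. Cells were rinsed in ice-cold PBS and lysed in RIPA buffer (pH 8.0), 50 µg protein loaded. Run on 8% or 12% SDS-PAGE, transferred to nitrocellulose and checked for loading by Ponceau S. Blocked in 5% milk, probed overnight at 4°C for eIF4E, p-eIF4E and GAPDH, detected by ECL.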

[9] = target: MAP kinase-interacting serine/threonine-protein kinase 1/2 (Homo sapiens) (UniProt Q9HBH9+Q9BUB5); assay: Inhibition of MNK1/MNK2 in human HCT116 cells assessed as reduction in eIF4E phosphorylation at Ser209 residue after 24 hrs by Western blot analysis; assay type: cell-based; summary of the method: as §3

Chain of MAP kinase-interacting serine/threonine-protein kinase 1 (Homo sapiens) (Q9BUB5 whole entry, looked up): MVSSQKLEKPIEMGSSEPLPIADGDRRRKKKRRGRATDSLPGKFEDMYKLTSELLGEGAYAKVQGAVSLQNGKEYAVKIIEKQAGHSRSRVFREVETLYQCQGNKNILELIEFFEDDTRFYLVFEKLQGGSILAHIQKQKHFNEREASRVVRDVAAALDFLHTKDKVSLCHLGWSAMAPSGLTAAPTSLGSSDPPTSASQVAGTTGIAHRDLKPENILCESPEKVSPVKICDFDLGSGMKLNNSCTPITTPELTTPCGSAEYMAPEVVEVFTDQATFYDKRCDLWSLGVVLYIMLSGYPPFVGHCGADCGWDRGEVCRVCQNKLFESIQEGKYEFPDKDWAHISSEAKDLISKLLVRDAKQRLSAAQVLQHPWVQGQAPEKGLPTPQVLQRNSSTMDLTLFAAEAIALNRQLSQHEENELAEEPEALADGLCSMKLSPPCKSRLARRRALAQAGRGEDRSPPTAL

SMILES | inhibition [1] | inhibition [2] | other results
COc1cc(O)c(C(N)=O)c2oc(C(=O)NC3CCN(Cc4ccncc4)CC3)c(C)c12 | 32% | 15% | –
COc1cc(O)c(C(N)=O)c2oc(C(=O)NC3CCN(Cc4ccc(Cl)cc4Cl)CC3)c(C)c12 | 0% | 0% | –
COc1cc(O)c(C(N)=O)c2oc(C(=O)NCC3CCN(Cc4ccc(Cl)c(Cl)c4)CC3)c(C)c12 | 38% | 21% | –
COc1cc(O)c(C(N)=O)c2oc(C(=O)NC3CCN(C(=O)c4ccc(C(F)(F)F)cc4)CC3)c(C)c12 | 29% | 26% | –
COc1cc(O)c(C(N)=O)c2oc(C(=O)N(C)C)c(C)c12 | 45% | 24% | –
COc1cc(O)c(C(N)=O)c2oc(C(=O)N3CCN(c4ccccc4)CC3)c(C)c12 | 15% | 8% | –
COc1cc(O)c(C(N)=O)c2oc(C(=O)NC3CCN(Cc4ccccc4F)CC3)c(C)c12 | 31% | 29% | –
COc1cc(O)c(C(N)=O)c2oc(C(=O)NCCN(C)C)c(C)c12 | 24% | 19% | –
COc1cc(O)c(C(N)=O)c2oc(C(=O)N3CCN(c4ccc(F)cc4)CC3)c(C)c12 | 10% | 5% | –
COc1cc(O)c(C(N)=O)c2oc(C(=O)NC3CCN(Cc4ccc(F)cc4)CC3)c(C)c12 | 15% | 8% | –
COc1cc(O)c(C(N)=O)c2oc(C(=O)NC3CCCCC3)c(C)c12 | 28% | 20% | –
COc1cc(O)c(C(N)=O)c2oc(C(=O)NCC3CCN(Cc4ccc(F)cc4)CC3)c(C)c12 | 41% | 32% | –
COc1cc(O)c(C(N)=O)c2oc(C(=O)NC3CCN(Cc4ccc(Cl)cc4)CC3)c(C)c12 | 45% | 29% | –
COc1cc(O)c(C(N)=O)c2oc(C(=O)N3CCCCC3)c(C)c12 | 23% | 19% | –
COc1cc(O)c(C(N)=O)c2oc(C(=O)NC3CCN(Cc4cc(Cl)ncn4)CC3)c(C)c12 | 11% | 0% | –
COc1cc(O)c(C(N)=O)c2oc(C(=O)N3CCN(c4cccc(C(F)(F)F)c4)CC3)c(C)c12 | 61% | 28% | –
COc1cc(OC)c2c(C)c(C(=O)NC3CCN(Cc4cccc(C(F)(F)F)c4)CC3)oc2c1 | 35% | 6% | –
COc1cc(OC)c2c(C)c(C(=O)NC3CCN(Cc4cccc(C(F)(F)F)c4)CC3)oc2c1C(N)=O | 29% | 2% | –
COc1cc(O)c(C(N)=O)c2oc(C(=O)NC3CCN(Cc4cccc(Cl)c4Cl)CC3)c(C)c12 | 21% | 18% | –
CNC(=O)c1oc2c(C(N)=O)c(O)cc(OC)c2c1C | 73% | 66% | IC50 (THP-1): > 50 µM; inhibition [3]: 11%; inhibition [4]: 39%; inhibition [5]: 26%; IC50 [6]: 1.45 µM
COc1cc(O)c(C(N)=O)c2oc(C(=O)NCC3CCN(Cc4cccc(C(F)(F)F)c4)CC3)c(C)c12 | 49% | 23% | –

SMILES | inhibition [1] | inhibition [2] | other results
CCN1CCN(C(=O)c2oc3c(C(N)=O)c(O)cc(OC)c3c2C)CC1 | 79% | 36% | IC50 (THP-1): 18.8 µM; inhibition [3]: 3%; inhibition [4]: 30%; IC50 (HCT-116 [7]): 15.7 µM; inhibition [5]: 7%; IC50 [6]: 1.16 µM; IC50 (MOLM-13): 13.5 µM
COc1cc(O)c(C(N)=O)c2oc(C(=O)Nc3ccc(C)c(C(F)(F)F)c3)c(C)c12 | 57% | 75% | IC50 (THP-1): > 50 µM; inhibition [3]: 12%; inhibition [4]: 23%; inhibition [5]: 23%; IC50 [6]: 3.55 µM
COc1cc(O)c(C(N)=O)c2occ(C)c12 | 77% | 43% | IC50 (THP-1): 32.4 µM; inhibition [3]: 34%; inhibition [4]: 39%; IC50 (HCT-116 [7]): 26.1 µM; inhibition [5]: 49%; IC50 [6]: 0.749 µM; IC50 (MOLM-13): 24.8 µM
CCOC(=O)c1oc2c(C(N)=O)c(O)cc(OC)c2c1C | 41% | 21% | –
COc1cc(O)c(C(N)=O)c2oc(C(=O)NC3CCCC3)c(C)c12 | 22% | 6% | –
COc1cc(O)c(C(N)=O)c2oc(C(=O)NC3CCN(Cc4cccc(C(F)(F)F)c4)CC3)c(C)c12 | 90% | 85% | Activity (HCT-116 [8]): Non-Toxic; IC50 (THP-1): 6.3 µM; inhibition [3]: 20%; inhibition [4]: 59%; IC50 (HCT-116 [7]): 2.77 µM; inhibition [5]: 41%; IC50 [6]: 0.273 µM; IC50 (MOLM-13): 3.15 µM; inhibition [9]: Dose-dependent effect
COc1cc(O)c(C(N)=O)c2oc(C(=O)Nc3ccc(F)c(C(F)(F)F)c3)c(C)c12 | 35% | 18% | –
COc1cc(O)c(C(N)=O)c2oc(C(=O)NCc3cccc(F)c3)c(C)c12 | 23% | 11% | –
COc1cc(O)c(C(N)=O)c2oc(C(=O)NCc3ccccc3)c(C)c12 | 28% | 24% | –
COc1cc(O)c(C(N)=O)c2oc(C(=O)NC3CCN(Cc4c(Cl)cccc4Cl)CC3)c(C)c12 | 27% | 1% | –
COc1cc(O)c(C(N)=O)c2oc(C(=O)NC3CCN(Cc4ccc(C)cc4)CC3)c(C)c12 | 40% | 27% | –
Cc1c(C(=O)NC2CCN(Cc3cccc(C(F)(F)F)c3)CC2)oc2cc(O)ccc12 | 28% | 0% | –
COc1cc(O)c(C(N)=O)c2oc(C(=O)N(C)Cc3ccccc3)c(C)c12 | 0% | 0% | –
Cc1c(C(=O)NC2CCN(Cc3cccc(C(F)(F)F)c3)CC2)oc2c(C(N)=O)c(O)cc(O)c12 | 34% | 1% | –
COc1cc(O)c(C(N)=O)c2oc(C(=O)NC3CCN(Cc4ccc(C(F)(F)F)cc4)CC3)c(C)c12 | 43% | 24% | –
COc1cc(O)c(C(N)=O)c2oc(C(=O)NCC3CCN(C(=O)c4ccc(F)cc4)CC3)c(C)c12 | 23% | 16% | –
COc1cc(O)c(C(N)=O)c2oc(C(=O)Nc3ccccc3)c(C)c12 | 0% | 0% | –
COc1cc(O)c(C(N)=O)c2oc(C(=O)N3CCOCC3)c(C)c12 | 24% | 12% | –
COc1ccc2c(C)c(C(=O)NC3CCN(Cc4cccc(C(F)(F)F)c4)CC3)oc2c1 | 27% | 0% | –
Nc1ncnc2[nH]nc(Nc3ccc(F)cc3)c12 | – | – | IC50 (THP-1): 11.7 µM; IC50 (HCT-116 [7]): 10.2 µM; IC50 (MOLM-13): 8.24 µM
